# Legend:
# [1] = tested on: chick embryo dorsal root ganglia (DRG); type: cell-based; conditions: for Inhibition of neurite outgrowth on fibronectin by CS peptide: Table IV, 1 mg/ml peptide, BSA background subtracted
# [2] = tested on: B16-F10 murine melanoma cells; conditions: melanoma cell system; cited from earlier work
# [3] = tested on: chick embryo dorsal root ganglia (DRG); experiment: Neurite outgrowth of explanted ganglia on substrate-adsorbed ligands; type: cell-based
# Summary of the method: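 Ligands in Dulbecco's PBS were adsorbed to wells (60 min, RT), then blocked with 10 mg/ml heat-denatured BSA (30 min, RT). For co-coating, the fragment went on first, then the CS-IgG conjugate, 60 min each. Lumbosacral DRG from 10-12-d chick embryos were cultured overnight at 37°C in Ham's F12 with 2 mM glutamine, antibiotics and 20 ng/ml 7S-NGF. After glutaraldehyde fixation, radius was read at four 90° positions with a calibrated eyepiece, 6-10 ganglia per point.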
# chick embryo fibroblasts = experiment: Adhesion and spreading of chick embryo fibroblasts on coated substrates; type: cell-based; conditions: control experiment
substance,measurement,setting,value
DELPQLVTLPHPNLHGPEILDVPST [CS1],Inhibition of neurite outgrowth on fibronectin by CS peptide,[1]; 20 μg/ml fibronectin,32%
same,Inhibition of fibronectin-mediated neurite extension,[1]; five independent experiments,25-30%
same,"Activity relative to fibronectin on a molar basis, fold less active",[2],2.5 fold
FRRTTPPTTATPIRHRPRPYPPNVGEE [CS4],Further inhibition when coincubated with mAb 333 (300 μg/ml),"[1]; Fig. 6, 20 μg/ml fibronectin, CS4 1 mg/ml, compared with mAb 333 alone",no further inhibitory activity
Fibronectin,Relative activity,"[3]; Table I, relative to activity of fibronectin after subtraction of the background due to IgG",100%
same,Adhesion / spreading of chick embryo fibroblasts on substrate,chick embryo fibroblasts,adhere equally well
LPGTSGQQPSVGQQMIFEEHGFRR [CS3],Inhibition of neurite outgrowth on fibronectin by CS peptide,[1]; 20 μg/ml fibronectin,11%
Nerve growth factor [reference compound],Effect on fibronectin-mediated neurite extension,"[3]; control experiment, medium supplement 20 ng/ml",no detectable effect
